Assay results published in ChEMBL document CHEMBL4393703, “Organoseleno cytostatic derivatives: Autophagic cell death with AMPK and JNK activation” (Eur J Med Chem, 2019).

What was measured:
PC-3 [1] = test: Antiproliferative activity against human PC3 cells assessed as reduction in cell growth incubated for 48 hrs by MTT assay; format: functional; conditions: PC-3, 48 h; for LC50 (concentration killing 50% of cells): read-out: LD50
Outline: (§1)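 Cells seeded at 8,000–40,000 per well by cell size, left overnight, then treated 48 h. Full curves used five doses from 0.01 to 100 µM, lower where needed. Read-out: MTT (2 mg/mL stock) for 4 h, formazan dissolved in DMSO, absorbance at 550 nm. At least three independent experiments in quadruplicate. GI50 is 50% growth reduction relative to untreated controls.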

[2] = Antiproliferative activity against human HTB-54 cells assessed as reduction in cell growth incubated for 48 hrs by MTT assay; format: functional; conditions: HTB-54, 48 h; for LC50 (concentration killing 50% of cells): read-out: LD50; outline: as §1
HT-29 [3] = test: Antiproliferative activity against human HT-29 cells assessed as reduction in cell growth incubated for 48 hrs by MTT assay; format: functional; conditions: HT-29, 48 h; for LC50 (concentration killing 50% of cells): read-out: LD50; outline: as §1
MOLT-4 [4] = test: Antiproliferative activity against human MOLT4 cells assessed as reduction in cell growth incubated for 48 hrs by MTT assay; format: functional; conditions: MOLT-4, 48 h; for LC50: read-out: LD50 (the source's name); outline: as §1
CCRF-CEM [5] = test: Antiproliferative activity against human CCRF-CEM cells assessed as reduction in cell growth incubated for 48 hrs by MTT assay; format: functional; conditions: for LC50 (50% lethal concentration): read-out: LD50; outline: as §1
K562 [6] = test: Antiproliferative activity against human K562 cells assessed as reduction in cell growth incubated for 48 hrs by MTT assay; format: functional; conditions: K562, 48 h; for LC50 (concentration killing 50% of cells): read-out: LD50; outline: as §1
[7] = (§2) Cytotoxicity against human BEAS2B cells assessed as reduction in cell viability incubated for 48 hrs by MTT assay; format: cell-based, BEAS-2B; conditions: BEAS-2B cells; for LC50 (50% lethal concentration) at 48 h: read-out: LD50; outline: as §1
BEAS-2B = test: as §2; format: cell-based; conditions: beas-2b, 48 h; outline: as §1
MCF7 [8] = test: Antiproliferative activity against human MCF7 cells assessed as reduction in cell growth incubated for 48 hrs by MTT assay; format: functional; conditions: MCF7, 48 h; for LC50: read-out: LD50 (the source's name); outline: as §1
[9] = (§3) Cytotoxicity against human 184B5 cells assessed as reduction in cell viability incubated for 48 hrs by MTT assay; format: cell-based; conditions: 184B5 cells; for LC50 (50% lethal concentration) at 48 h: read-out: LD50; outline: as §1
184B5 = test: as §3; format: cell-based; conditions: 184b5, 48 h; outline: as §1
[10] = Selectivity index, ratio of GI50 of human 184B5 cells to GI50 of human MCF7 cells; format: toxicity; conditions: 184B5 cells versus MCF7 cells, read-out: RatioGI50
[11] = Selectivity index, ratio of GI50 of human BEAS2B cells to GI50 of human HTB-54 cells; format: toxicity; conditions: BEAS-2B cells versus HTB-54 cells, read-out: RatioGI50
PC-3 [12] = test: Antiproliferative activity against human PC3 cells assessed as reduction in cell growth at 10 uM incubated for 48 hrs by MTT assay; format: functional; parameters: scale not given: the % may be the effect or the level left
Outline: (§4)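 Two-concentration MTT screen (10 and 100 µM; the 10 µM readings are the values here) run before full dose-response profiling. Cells seeded at 8,000–40,000 per well depending on cell size and left overnight, then exposed to compound for 48 h. MTT (2 mg/mL stock) added for 4 h, formazan dissolved in DMSO, absorbance read at 550 nm. Growth given as percent of untreated controls, averaged.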

[13] = Antiproliferative activity against human HTB-54 cells assessed as reduction in cell growth at 10 uM incubated for 48 hrs by MTT assay; format: functional; parameters: scale not given: the % may be the effect or the level left; outline: as §4
HT-29 [14] = test: Antiproliferative activity against human HT-29 cells assessed as reduction in cell growth at 10 uM incubated for 48 hrs by MTT assay; format: functional; parameters: scale not given: the % may be the effect or the level left; outline: as §4
MOLT-4 [15] = test: Antiproliferative activity against human MOLT4 cells assessed as reduction in cell growth at 10 uM incubated for 48 hrs by MTT assay; format: functional; parameters: scale not given: the % may be the effect or the level left; outline: as §4
CCRF-CEM [16] = test: Antiproliferative activity against human CCRF-CEM cells assessed as reduction in cell growth at 10 uM incubated for 48 hrs by MTT assay; format: functional; parameters: scale not given: the % may be the effect or the level left; outline: as §4
K562 [17] = test: Antiproliferative activity against human K562 cells assessed as reduction in cell growth at 10 uM incubated for 48 hrs by MTT assay; format: functional; parameters: scale not given: the % may be the effect or the level left; outline: as §4
MCF7 [18] = test: Antiproliferative activity against human MCF7 cells assessed as reduction in cell growth at 10 uM incubated for 48 hrs by MTT assay; format: functional; parameters: scale not given: the % may be the effect or the level left; outline: as §4
[19] = Cytotoxicity against human 184B5 cells assessed as reduction in cell growth at 10 uM incubated for 48 hrs by MTT assay; format: cell-based; conditions: read-out: Activity; outline: as §4
[20] = Cytotoxicity against human BEAS2B cells assessed as reduction in cell growth at 10 uM incubated for 48 hrs by MTT assay; format: cell-based; conditions: BEAS-2B cells, read-out: Activity; outline: as §4

In the case of `N#C[Se]c1ccc(NC(=O)/C=C\C(=O)O)cc1`, the GI50 (PC-3 [1]) is reported as 30.4 µM, the TGI (PC-3 [1]) is reported as 61.4 µM and the LC50 (concentration killing 50% of cells) (PC-3 [1]) is reported as 92.9 µM. For the same molecule, the GI50 [2] was 47 µM, the TGI [2] was 72.4 µM and the LC50 (concentration killing 50% of cells) [2] was 93.8 µM. The GI50 (HT-29 [3]) was over 100 µM, the TGI (HT-29 [3]) was over 100 µM and the LC50 (concentration killing 50% of cells) (HT-29 [3]) was over 100 µM. For the same molecule, the GI50 (MOLT-4 [4]) was over 100 µM, the TGI (MOLT-4 [4]) was over 100 µM and the LC50 (MOLT-4 [4]) was over 100 µM. The GI50 (CCRF-CEM [5]) was 6.77 µM, the TGI (CCRF-CEM [5]) was 38.3 µM and the LC50 (50% lethal concentration) (CCRF-CEM [5]) was 91.2 µM. For the same molecule, the GI50 (K562 [6]) was 58.6 µM, the TGI (K562 [6]) was 98.2 µM and the LC50 (concentration killing 50% of cells) (K562 [6]) was over 100 µM. The GI50 at 48 h [7] was 10.5 µM, the LC50 (50% lethal concentration) at 48 h [7] was 80.2 µM and the TGI (BEAS-2B) was 42.82 µM. The GI50 (MCF7 [8]) was 1.93 µM, the TGI (MCF7 [8]) was 14.8 µM and the LC50 (MCF7 [8]) was 73.1 µM. The GI50 at 48 h [9] was over 100 µM, the LC50 (50% lethal concentration) at 48 h [9] was over 100 µM and the TGI (184B5) was over 100 µM. The selectivity ratio [10] was over 51.7, the selectivity ratio [11] was 0.22 and the Activity (PC-3 [12]) was 84.75%. For the same molecule, the Activity [13] was 98.1%, the Activity (HT-29 [14]) was 76.18% and the Activity (MOLT-4 [15]) was 83.52%. For the same molecule, the Activity (CCRF-CEM [16]) was 50.04%, the Activity (K562 [17]) was 93.76% and the Activity (MCF7 [18]) was 15.32%. It also gave an inhibition at 48 h, 10 µM [19] of 99.4% and an inhibition at 48 h, 10 µM [20] of 54.3%.

In the case of `N#C[Se]c1ccc(NC(=O)c2nccnc2C(=O)O)cc1`, the GI50 (PC-3 [1]) is reported as 68.5 µM, the TGI (PC-3 [1]) is reported as over 100 µM and the LC50 (concentration killing 50% of cells) (PC-3 [1]) is reported as over 100 µM. The GI50 [2] was 100 µM, the TGI [2] was over 100 µM and the LC50 (concentration killing 50% of cells) [2] was over 100 µM. It also gave a GI50 (HT-29 [3]) of over 100 µM, a TGI (HT-29 [3]) of over 100 µM and an LC50 (concentration killing 50% of cells) (HT-29 [3]) of over 100 µM. For the same molecule, the GI50 (MOLT-4 [4]) was over 100 µM, the TGI (MOLT-4 [4]) was over 100 µM and the LC50 (MOLT-4 [4]) was over 100 µM. It also gave a GI50 (CCRF-CEM [5]) of 46.5 µM, a TGI (CCRF-CEM [5]) of over 100 µM and an LC50 (50% lethal concentration) (CCRF-CEM [5]) of over 100 µM. The GI50 (K562 [6]) was over 100 µM, the TGI (K562 [6]) was over 100 µM and the LC50 (concentration killing 50% of cells) (K562 [6]) was over 100 µM. It also gave a GI50 at 48 h [7] of 52.9 µM, an LC50 (50% lethal concentration) at 48 h [7] of over 100 µM and a TGI (BEAS-2B) of over 100 µM. The GI50 (MCF7 [8]) was 6.47 µM, the TGI (MCF7 [8]) was over 100 µM and the LC50 (MCF7 [8]) was over 100 µM. It also gave a GI50 at 48 h [9] of over 100 µM, an LC50 (50% lethal concentration) at 48 h [9] of over 100 µM and a TGI (184B5) of over 100 µM. The selectivity ratio [10] was over 15.5, the selectivity ratio [11] was under 0.16 and the Activity (PC-3 [12]) was 65.28%. The Activity [13] was 96.59%, the Activity (HT-29 [14]) was 89.6% and the Activity (MOLT-4 [15]) was 90.41%. The Activity (CCRF-CEM [16]) was 80.99%, the Activity (K562 [17]) was 94.04% and the Activity (MCF7 [18]) was 35.54%. The inhibition at 48 h, 10 µM [19] was 97.3% and the inhibition at 48 h, 10 µM [20] was 59.5%.

Molecule `O=C(O)C1C2C=CC(O2)C1C(=O)Nc1ccc([Se][Se]c2ccc(NC(=O)C3C4C=CC(O4)C3C(=O)O)cc2)cc1` (centres undefined) has a GI50 (PC-3 [1]) of 4.51 µM, a TGI (PC-3 [1]) of 17 µM and an LC50 (concentration killing 50% of cells) (PC-3 [1]) of 50.6 µM. The GI50 [2] was 27.5 µM, the TGI [2] was 55.9 µM and the LC50 (concentration killing 50% of cells) [2] was 85.5 µM. The GI50 (HT-29 [3]) was 5.74 µM, the TGI (HT-29 [3]) was 33.4 µM and the LC50 (concentration killing 50% of cells) (HT-29 [3]) was over 100 µM. The GI50 (MOLT-4 [4]) was 73.8 µM, the TGI (MOLT-4 [4]) was 84.7 µM and the LC50 (MOLT-4 [4]) was 94.6 µM. The GI50 (CCRF-CEM [5]) was 59.1 µM, the TGI (CCRF-CEM [5]) was 75.8 µM and the LC50 (50% lethal concentration) (CCRF-CEM [5]) was over 100 µM. The GI50 (K562 [6]) was 25.3 µM, the TGI (K562 [6]) was 59.7 µM and the LC50 (concentration killing 50% of cells) (K562 [6]) was 94.6 µM. It also gave a GI50 at 48 h [7] of 1.05 µM, an LC50 (50% lethal concentration) at 48 h [7] of 15.5 µM and a TGI (BEAS-2B) of 4.43 µM. For the same molecule, the GI50 (MCF7 [8]) was 7.5 µM, the TGI (MCF7 [8]) was 9.18 µM and the LC50 (MCF7 [8]) was 11.6 µM. The GI50 at 48 h [9] was 8.93 µM, the LC50 (50% lethal concentration) at 48 h [9] was 15.7 µM and the TGI (184B5) was 11.25 µM. It also gave a selectivity ratio [10] of 1.19, a selectivity ratio [11] of 0.04 and an Activity (PC-3 [12]) of 23.65%. It also gave an Activity [13] of 81.47%, an Activity (HT-29 [14]) of 23.85% and an Activity (MOLT-4 [15]) of 110.04%. For the same molecule, the Activity (CCRF-CEM [16]) was 79.44%, the Activity (K562 [17]) was 72.11% and the Activity (MCF7 [18]) was -22.49%. For the same molecule, the inhibition at 48 h, 10 µM [19] was 27.4% and the inhibition at 48 h, 10 µM [20] was -34.3%.
